Measured values taken from ChEMBL document CHEMBL1955783, “Identification and optimization of small molecule antagonists of vasoactive intestinal peptide receptor-1 (VIPR1)” (Bioorg Med Chem Lett, 2012).
Activity calls are given as the source filed them. The rule behind the calls is not given here.

Tests used:
[1] = tested on: NCI-H1299; assay: Cytotoxicity against human NCI-H1299 cells expressing VIPR1 in presence of 2% serum; assay type: functional, cell-based
Method in brief: (§1)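 Cell proliferation in H727, H1299 and Calu6 lines, chosen for high VIPR1 expression. Medium held 2% serum to limit albumin sequestration. Compounds were tested at concentrations up to 10 µM.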

[2] = molecular target: T1, Vasoactive intestinal polypeptide receptor 1 (Rattus norvegicus) (UniProt P30083); assay: Displacement of [125I]VIP from vasoactive intestinal peptide receptor 1 in rat RKE cell membrane after 3 hrs by TopCount assay; assay type: cell membranes
T1 sequence (whole entry): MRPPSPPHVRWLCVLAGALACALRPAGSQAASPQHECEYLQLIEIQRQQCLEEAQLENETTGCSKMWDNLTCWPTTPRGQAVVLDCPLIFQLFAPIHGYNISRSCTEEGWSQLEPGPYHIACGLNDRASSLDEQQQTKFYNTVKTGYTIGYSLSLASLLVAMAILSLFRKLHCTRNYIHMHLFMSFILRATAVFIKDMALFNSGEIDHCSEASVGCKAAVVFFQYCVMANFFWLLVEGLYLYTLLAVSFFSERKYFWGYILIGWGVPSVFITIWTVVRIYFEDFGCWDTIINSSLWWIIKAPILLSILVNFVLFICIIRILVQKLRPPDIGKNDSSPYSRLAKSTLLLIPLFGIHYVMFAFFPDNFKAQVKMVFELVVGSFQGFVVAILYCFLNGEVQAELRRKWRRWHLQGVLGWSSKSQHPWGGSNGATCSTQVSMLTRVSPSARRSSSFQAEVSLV
Method in brief: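 Membranes from RKE-VIPR cells, 5 µg/well final, preincubated 10 min at room temperature with wheat germ agglutinin-coated PVT beads in 50 mM HEPES, 5 mM MgCl2, 1 mM CaCl2, 0.1% BSA. IC50 taken from a four-parameter logistic fit after subtracting nonspecific binding, defined with excess VIP.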

[3] = molecular target: T2, Vasoactive intestinal polypeptide receptor 1 (Rattus norvegicus, UniProt P30083); assay: Antagonist activity at vasoactive intestinal peptide receptor 1 in rat RKE cells assessed as inhibition of VIP-induced intracellular cAMP accumulation incubated for 15 mins prior to VIP-stimulation measured after 30 mins by HTRF assay
T2 sequence (P30083 whole entry): T1 sequence (whole entry)

[4] = tested on: Calu-6; assay: Cytotoxicity against human Calu6 cells expressing VIPR1 in presence of 2% serum; assay type: functional, cell-based; method in brief: as §1
[5] = tested on: NCI-H727; assay: Cytotoxicity against human NCI-H727 cells expressing VIPR1 in presence of 2% serum; assay type: functional, cell-based; method in brief: as §1

N#Cc1c(NC(=O)C2Cc3ccccc3C2)sc2c1CCCC2
Activity [1]: inactive | Activity [2]: Active | IC50 [3]: 17000 nM | Activity [4]: inactive | Activity [5]: inactive

CC(C)C(=O)Nc1sc2c(c1C#N)CCCC2
Activity [1]: inactive | Activity [2]: Active | IC50 [3]: 3400 nM | Activity [4]: inactive | Activity [5]: inactive

N#Cc1c(NC(=O)Cc2ccccc2)sc2c1CCCC2
Activity [1]: inactive | Activity [2]: Active | IC50 [3]: 1600 nM | Activity [4]: inactive | Activity [5]: inactive

N#Cc1c(NC(=O)CCc2ccc(Cl)cc2)sc2c1CCCC2
Activity [1]: inactive | Activity [2]: Active | IC50 [3]: 1200 nM | Activity [4]: inactive | Activity [5]: inactive

CCC(=O)Nc1sc2c(c1C#N)CCCC2
Activity [1]: inactive | Activity [2]: Active | IC50 [3]: 12000 nM | Activity [4]: inactive | Activity [5]: inactive

COc1cccc(CCC(=O)Nc2sc3c(c2C#N)CCCC3)c1
Activity [1]: inactive | Activity [2]: Active | IC50 [3]: 610 nM | Activity [4]: inactive | Activity [5]: inactive

N#Cc1c(NC(=O)COc2ccccc2)sc2c1CCCC2
Activity [1]: inactive | Activity [2]: Active | IC50 [3]: 9100 nM | Activity [4]: inactive | Activity [5]: inactive

Cc1ccccc1CCC(=O)Nc1sc2c(c1C#N)CCCC2
Activity [1]: inactive | Activity [2]: Active | IC50 [3]: 11000 nM | Activity [4]: inactive | Activity [5]: inactive

CC(=O)Nc1sc2c(c1C#N)CCCC2
Activity [1]: inactive | Activity [2]: Active | IC50 [3]: 13000 nM | Activity [4]: inactive | Activity [5]: inactive

N#Cc1c(NC(=O)CCc2ccccc2)sc2c1CCCC2
Activity [1]: inactive | Activity [2]: Active | IC50 [3]: 290 nM | Activity [4]: inactive | Activity [5]: inactive

N#Cc1c(NC(=O)Cc2cc3ccccc3[nH]2)sc2c1CCCC2
Activity [1]: inactive | Activity [2]: Active | IC50 [3]: 50000 nM | Activity [4]: inactive | Activity [5]: inactive

N#Cc1c(NC(=O)C2CCC2)sc2c1CCCC2
Activity [1]: inactive | Activity [2]: Active | IC50 [3]: 1800 nM | Activity [4]: inactive | Activity [5]: inactive

N#Cc1c(NC(=O)C2CCc3ccccc3C2)sc2c1CCCC2 (stereo not given)
Activity [1]: inactive | Activity [2]: Active | IC50 [3]: 12000 nM | Activity [4]: inactive | Activity [5]: inactive

Cc1cccc(CCC(=O)Nc2sc3c(c2C#N)CCCC3)c1
Activity [1]: inactive | Activity [2]: Active | IC50 [3]: 750 nM | Activity [4]: inactive | Activity [5]: inactive

COc1ccc(CCC(=O)Nc2sc3c(c2C#N)CCCC3)cc1
Activity [1]: inactive | Activity [2]: Active | IC50 [3]: 410 nM | Activity [4]: inactive | Activity [5]: inactive

N#Cc1c(NC(=O)CC2Cc3ccccc3O2)sc2c1CCCC2 (stereo not given)
Activity [1]: inactive | Activity [2]: Active | IC50 [3]: 3800 nM | Activity [4]: inactive | Activity [5]: inactive

CC(C)CC(=O)Nc1sc2c(c1C#N)CCCC2
Activity [1]: inactive | Activity [2]: Active | IC50 [3]: 1900 nM | Activity [4]: inactive | Activity [5]: inactive

N#Cc1c(NC(=O)Cc2cc3ccccc3s2)sc2c1CCCC2
Activity [1]: inactive | Activity [2]: Active | IC50 [3]: 1900 nM | Activity [4]: inactive | Activity [5]: inactive

N#Cc1c(NC(=O)C2CC2)sc2c1CCCC2
Activity [1]: inactive | Activity [2]: Active | IC50 [3]: 2700 nM | Activity [4]: inactive | Activity [5]: inactive
